# Assays:
# Staphylococcus aureus [1] = test: Antibacterial activity against Staphylococcus aureus Mu50 infected Balb/c mouse assessed as reduction of bacterial survival in kidney at 1.3 mg, ip bid administered for 4.5 days followed by bacterial infection measured after 5 days; format: functional
# Staphylococcus aureus [2] = test: Inhibition of staphyloxanthin pigment formation in methicillin-resistant Staphylococcus aureus Mu50 after 48 hrs by spectrophotometric method; format: functional, organism-based; details: Mu50, 48 h
# Outline: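 MRSA grown in 4 mL TSB with 40 µL compound (2-fold serial dilutions from 20 mM DMSO stock) at 37 °C for 48 h, triplicate. Cells washed twice in PBS, pigment extracted with methanol, OD450 measured; IC50 from dose-response fit.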
# Staphylococcus aureus [3] = test: Sensitization of methicillin-resistant Staphylococcus aureus Mu50 to H2O2 assessed as reduction in bacterial survival at 1 uM measured after 24 hrs relative to control; format: functional
# Outline: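 Strains grown 24 h in TSB with or without inhibitor, washed twice in PBS, then diluted to 4 × 10^6 CFU per 250 µL reaction. H2O2 added to a final 1.5%. Tubes sealed and held 30 min at 37 °C. Reaction stopped with 1000 U/mL catalase. Survivors counted as CFU by serial dilution on TSA plates and compared with untreated (mock) bacteria.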
# Staphylococcus aureus [4] = test: Sensitization of Staphylococcus aureus USA300 LAC to immune clearance in human whole blood assessed as bacterial survival at 1 uM measured after 24 hrs (reference value: 12.2%); format: functional
# Staphylococcus aureus [5] = test: Sensitization of Staphylococcus aureus USA300 LAC to immune clearance in human whole blood assessed as reduction in bacterial survival at 1 uM […] relative to control; format: functional
# Staphylococcus aureus [6] = test: Suppression in growth of methicillin-resistant Staphylococcus aureus USA300 LAC at 0.2 mM measured after overnight incubation by spectrophotometric method; format: organism-based; details: 200 µM
# Outline: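 Compound from 20 mM DMSO stock diluted in TSB to final 0.2 or 0.05 mM; DMSO growth controls; paraffin overlay. Overnight cultures inoculated to final OD600 ≈ 0.05; incubated at 37 °C overnight with OD600 read every 30 min.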
# [7] = Terminal half life in Sprague-Dawley rat at 5 mg/kg, iv administered as single dose; format: ADME, organism-based; details: in vivo, read-out: beta t1/2 (converted)
# Outline: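 Male SD rats, 3 per group, single iv 5 mg/kg or oral 10 mg/kg. Blood sampled 0.083 (iv only), 0.25, 0.5, 1, 2, 4, 6, 8, 24 h postdose; plasma separated at 4 °C, stored −80 °C, analysed within 1 week. Parameters from plasma concentration-time data; F from dose-normalized AUC, oral vs iv.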
# [8] = system: Trichophyton mentagrophytes; test: Antifungal activity against Trichophyton mentagrophytes measured after 7 days by serial dilution method; format: functional
# Outline: (§1)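 Broth serial dilution MIC per NCCLS in RPMI 1640 buffered with 0.165 M MOPS; compounds in DMSO diluted in medium. Dermatophytes incubated at 28 °C, read at 7 days. MIC taken as lowest concentration giving ≥80% growth inhibition versus control (turbidity).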
# Staphylococcus aureus [9] = test: Sensitization of Staphylococcus aureus Newman to H2O2 assessed as bacterial survival at 1 uM measured after 24 hrs (reference value: 36.2%); format: functional
# Trichophyton verrucosum = test: Antifungal activity against Trichophyton verrucosum measured after 7 days by serial dilution method; format: functional; outline: as §1
structure (smiles),measurement,setting,value
CN(C/C=C/c1ccc(C(F)(F)F)cc1)Cc1cccc2ccoc12.Cl,Activity,Staphylococcus aureus [1],0.68 deltalog10CFU
same,IC50,Staphylococcus aureus [2],0.38 nM
same,fold change (FC),Staphylococcus aureus [3],6
same,survival at 1 µM,Staphylococcus aureus [4],1.2%
same,fold change (FC),Staphylococcus aureus [5],10
same,Activity,Staphylococcus aureus [6],Non-toxic
same,half-life,[7],8.23 h
same,MIC=<80,[8],>64 µg/mL
same,survival at 1 µM,Staphylococcus aureus [9],1.2%
same,MIC80 (lowest concentration giving ≥80% growth inhibition),Trichophyton verrucosum,>64 µg/mL
